The results in this text go back to ChEMBL document CHEMBL1157211, “Carbamoyl tetrazoles as inhibitors of endocannabinoid inactivation: a critical revisitation” (Eur J Med Chem, 2008).

Test [1] in a line: Inhibition of MAGL mediated [14C]2-arachidonoyl glycerol hydrolysis in african green monkey COS cells. Type of test: cell-based. The note with it: Chlorocebus aethiops. Summed up: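 The 10,000 g cytosolic fraction of COS cells overexpressing DAGLα was used as the MAGL source. It was incubated with radiolabelled synthetic 2-arachidonoylglycerol (1.0 mCi/mmol) in 50 mM Tris-HCl, pH 7.0, at 37 °C for 20 min. Lipids were then extracted with 2 volumes of chloroform/methanol 2:1 and lyophilized.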

For test [2], the target named is T1, Diacylglycerol lipase-alpha (Homo sapiens, UniProt Q9Y4D2).
T1 sequence (Q9Y4D2 whole entry): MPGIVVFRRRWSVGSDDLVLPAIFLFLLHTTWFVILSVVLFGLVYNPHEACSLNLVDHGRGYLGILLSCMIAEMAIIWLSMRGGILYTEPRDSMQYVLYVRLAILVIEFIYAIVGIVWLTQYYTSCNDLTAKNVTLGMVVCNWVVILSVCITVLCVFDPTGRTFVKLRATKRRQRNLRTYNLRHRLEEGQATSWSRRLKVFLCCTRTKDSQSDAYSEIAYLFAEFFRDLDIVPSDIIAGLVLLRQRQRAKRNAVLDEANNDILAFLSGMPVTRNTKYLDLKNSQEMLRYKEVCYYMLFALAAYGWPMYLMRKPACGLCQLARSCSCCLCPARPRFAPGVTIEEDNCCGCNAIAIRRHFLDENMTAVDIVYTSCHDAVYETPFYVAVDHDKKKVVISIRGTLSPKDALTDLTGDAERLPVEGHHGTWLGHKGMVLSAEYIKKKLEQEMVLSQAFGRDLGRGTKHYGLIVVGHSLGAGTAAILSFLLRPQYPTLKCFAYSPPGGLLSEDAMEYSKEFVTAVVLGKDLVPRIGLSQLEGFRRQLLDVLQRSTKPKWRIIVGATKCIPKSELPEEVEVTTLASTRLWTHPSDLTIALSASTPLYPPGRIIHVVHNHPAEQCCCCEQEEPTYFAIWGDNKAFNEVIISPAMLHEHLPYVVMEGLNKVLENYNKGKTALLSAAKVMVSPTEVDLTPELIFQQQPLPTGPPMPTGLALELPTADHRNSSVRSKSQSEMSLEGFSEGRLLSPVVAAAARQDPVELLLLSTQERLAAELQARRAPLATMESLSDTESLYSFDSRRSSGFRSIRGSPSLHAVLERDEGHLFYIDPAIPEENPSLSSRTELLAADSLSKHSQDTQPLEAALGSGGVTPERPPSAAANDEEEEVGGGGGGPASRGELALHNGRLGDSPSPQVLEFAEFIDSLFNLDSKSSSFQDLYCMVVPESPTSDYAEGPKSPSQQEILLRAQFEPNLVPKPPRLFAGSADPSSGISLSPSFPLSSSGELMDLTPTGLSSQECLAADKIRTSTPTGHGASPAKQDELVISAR
Nature of the test: Inhibition of human recombinant DAGLalpha mediated sn-1-[14C]oleoyl-2-arachidonoyl-glycerol hydrolysis to 2-AG overexpressed in COS cells after 20 mins. Type of test: cell-based. Summed up: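 COS cells overexpressing DAGLα were harvested in Tris-HCl pH 7, Dounce-homogenized and spun at 800 g then 10 000 g at 4 °C. The 10 000 g membrane fraction was incubated with sn-1-[14C]oleoyl-2-arachidonoyl-glycerol in 50 mM Tris-HCl with 1 mM CaCl2, pH 7.0, for 20 min at 37 °C. Lipids were extracted with CHCl3/MeOH 2:1 and separated by silica TLC (CHCl3/MeOH/NH4OH 85/15/1). [14C]Oleic acid bands were β-counted.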

Test [3] addresses T2, Fatty-acid amide hydrolase 1 (Rattus norvegicus, UniProt P97612).
T2 sequence (P97612 whole entry): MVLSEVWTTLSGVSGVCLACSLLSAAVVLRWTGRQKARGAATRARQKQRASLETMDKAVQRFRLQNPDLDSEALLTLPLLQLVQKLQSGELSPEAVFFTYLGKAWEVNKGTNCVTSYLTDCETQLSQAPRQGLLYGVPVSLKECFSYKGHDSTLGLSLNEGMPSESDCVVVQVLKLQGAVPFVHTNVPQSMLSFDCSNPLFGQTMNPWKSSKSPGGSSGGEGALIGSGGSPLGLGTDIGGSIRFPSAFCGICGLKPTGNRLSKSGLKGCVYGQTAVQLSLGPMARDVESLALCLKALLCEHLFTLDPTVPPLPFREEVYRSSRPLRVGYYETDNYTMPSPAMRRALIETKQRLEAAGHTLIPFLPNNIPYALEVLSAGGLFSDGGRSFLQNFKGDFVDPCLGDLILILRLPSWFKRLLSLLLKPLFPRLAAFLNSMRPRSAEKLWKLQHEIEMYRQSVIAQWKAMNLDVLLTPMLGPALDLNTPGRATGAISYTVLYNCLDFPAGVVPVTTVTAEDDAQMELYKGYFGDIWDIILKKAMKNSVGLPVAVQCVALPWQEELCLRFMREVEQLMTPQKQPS
Kind of test: Inhibition of FAAH mediated [14C]anandamide hydrolysis in rat brain after 30 mins. Type of test: tissue-based. Summed up:
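Rat brain membranes incubated with test compounds and [14C]anandamide in 50 mM Tris-HCl, pH 9, for 30 min at 37 °C. After extraction with 2 volumes CHCl3/MeOH 2:1, [14C]ethanolamine in the aqueous phase was scintillation-counted. IC50 was taken as the concentration giving 50% inhibition of hydrolysis.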

The test system of test [4] is RBL-2H3. Kind of test: Inhibition of [14C]anandamide uptake in rat RBL-2H3 cells preincubated 10 mins before addition of [14C]anandamide. Type of test: functional, cell-based. The arrangement: inhibition (INH): concentration or dose not given beside the values. The note with it: for IC50: Rattus norvegicus, RBL-2H3. Summed up:
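Intact RBL-2H3 cells were pre-exposed to inhibitor at varying concentrations for 10 min, then given [14C]anandamide (10,000 cpm) for 90 s at 37 °C. Uptake was taken as the residual label in the medium after CHCl3/CH3OH 2:1 extraction, read by scintillation counting of the organic phase. Non-specific binding was defined with excess unlabelled anandamide. IC50 was calculated from the inhibition data.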

The subject of test [5] is RBL-2H3. Kind of test: Inhibition of [14C]anandamide uptake in rat RBL-2H3 cells at 0.1 uM preincubated 10 mins before addition of [14C]anandamide. Type of test: functional. Summed up:
(§1)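 RBL-2H3 cells were given inhibitor at 0.1 or 1 µM for 10 min, then [14C]anandamide (10,000 cpm) for 90 s at 37 °C. Uptake was read as residual medium label in the organic extract, and [14C]ethanolamine was counted in the aqueous phase in the same experiment. Results are % inhibition of uptake, N=4.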

The test system of test [6] is RBL-2H3. Nature of the test: Inhibition of [14C]anandamide uptake in rat RBL-2H3 cells at 1 uM preincubated 10 mins before addition of [14C]anandamide. Type of test: functional. Summed up:
as §1

In test [7] the target is T3, Fatty-acid amide hydrolase 1 (Rattus norvegicus) (UniProt P97612).
T3 sequence (whole entry): T2 sequence (P97612 whole entry)
Nature of the test: Inhibition of FAAH mediated [14C]anandamide hydrolysis in rat RBL-2H3 cells at 1 uM after 30 mins.

Test [8] addresses T3, Fatty-acid amide hydrolase 1 (Rattus norvegicus). Nature of the test: Inhibition of FAAH mediated [14C]anandamide hydrolysis in rat RBL-2H3 cells at 0.1 uM after 30 mins.
Test [9] concerns Monocyte. Nature of the test: Inhibition of anandamide uptake in human monocytes. The test is classed as functional, cell-based.

With `CN(C)C(=O)n1nnc(CCc2ccccc2)n1`, the 50% inhibitory concentration (IC50) in [1] was 480 nM; in [2] it was 600 nM; in [3], 3.5 nM; in test [4] it was more than 10000 nM. Moreover, in [4], the “inhibition (INH)” value turned out to be 10.9%.

With `CN(C)C(=O)n1nnc(CNC(=O)c2ccc(N=[N+]=[N-])c(I)c2)n1`, the concentration for half-maximal inhibition (IC50) is more than 10000 nM in [1], 4400 nM in test [2], 25 nM in [3] and more than 1000 nM in test [4]. Moreover, in [4], the “inhibition (INH)” value is listed as 9%.

For `CN(C)C(=O)n1nnnc1CCc1ccccc1`, the IC50 was 10000 nM in test [1], 10000 nM in [2], 5.4 nM in test [3] and more than 10000 nM in test [4]. The “inhibition (INH)” value in [4] is on record as 15.8%.

Consider `CN(C)C(=O)n1nnc(CNC(=O)c2ccc(-c3ccccc3)cc2)n1`, for which the IC50 is more than 10000 nM in [1], more than 10000 nM in test [2], 6 nM in [3] and 985 nM in [4].

In the case of `CN(C)C(=O)n1nnnc1CNC(=O)CCCCCCCc1ccccc1`, the IC50 in test [1] was 40 nM; in test [2] it was 570 nM; in test [3] it was 10 nM; in test [4], more than 10000 nM. Further, the “inhibition (INH)” value in test [4] came out at 37.5%.

For the compound `CN(C)C(=O)n1nnc(CNC(=O)CCCCCCc2ccccc2)n1`, the half-inhibitory concentration (IC50) was more than 10000 nM in [1], 10000 nM in [2], 2.1 nM in [3] and more than 10000 nM in [4]. In addition, the “inhibition (INH)” value in test [4] worked out at 30%.

`CN(C)C(=O)n1nnnc1CNC(=O)c1cccc(-c2ccccc2)c1`: the IC50 was found to be 850 nM in [1], 340 nM in test [2], 32 nM in test [3] and 90 nM in test [4].

Take `CN(C)C(=O)n1nnc(CCCc2ccccc2)n1`: the half-inhibitory concentration (IC50) is 110 nM in test [1], 500 nM in test [2], 3.2 nM in [3] and more than 10000 nM in test [4]. In addition, the “inhibition (INH)” value in test [4] is given as 16%.

For the compound `CN(C)C(=O)n1nnnc1CCCc1ccccc1`, the IC50 was 10000 nM in test [1], 10000 nM in test [2], 2.7 nM in test [3] and more than 10000 nM in [4]. Also, the “inhibition (INH)” value in test [4] is on record as 18%.

Take `CN(C)C(=O)n1nnnc1CNC(=O)CCCCCCc1ccccc1`: the IC50 in [1] is 20 nM; in test [2], 200 nM; in test [3], 3.7 nM; in test [4] it was 851 nM.

Take `CN(C)C(=O)n1nnc(CNC(=O)CCCCCCCc2ccccc2)n1`: the half-inhibitory concentration (IC50) in [1] is 10000 nM; in [2], 10000 nM; in [3] it was 3.2 nM; in test [4], more than 10000 nM. Also, in test [4], the “inhibition (INH)” value is 18.8%.

As for `CN(C)C(=O)n1nnnc1Cc1ccc(-c2ccccc2)cc1`, the IC50 is 8100 nM in test [1], more than 10000 nM in test [2], 2.1 nM in test [3] and 15 nM in [4]. In [5], this compound displayed an inhibition at 0.1 µM of 66.5%. For the same compound, the inhibition at 1 µM in [6] stood at 74.2%. Also, the figures for the inhibition in test [7] and in test [8] were 36.7% and 41.1%, respectively.

Take `CN(C)C(=O)n1nnc(CNC(=O)c2cccc(-c3ccccc3)c2)n1`: the IC50 is 10000 nM in test [1], more than 10000 nM in test [2], 23 nM in test [3] and more than 10000 nM in [4]. Moreover, the “inhibition (INH)” value in [4] turned out to be 23%.

Regarding `C=CCOc1ccc(CN(C/C=C/c2ccccc2)CCCC)cc1`, the IC50 in [9] turned out to be 90 nM.

On to `CN(C)C(=O)n1nnnc1CNC(=O)c1ccc(N=[N+]=[N-])c(I)c1`, for which the IC50 in test [1] is 350 nM; in test [2] it was 130 nM; in test [3], 23 nM; in test [4], more than 1000 nM. Also, the “inhibition (INH)” value in [4] is listed as 32.4%.

Turning to `CN(C)C(=O)n1nnc(Cc2ccc(-c3ccccc3)cc2)n1`, the concentration for half-maximal inhibition (IC50) in test [1] worked out at 20 nM; in test [2], 510 nM; in test [3], 33 nM; in test [4] it was 998 nM.

By IC50 is commonly meant the concentration that inhibits the measured activity by half. One may read the inhibition as the change of the read-out against control, counted positive when it falls.
